Rows were chosen to be rich in hits. Some 3.5% of all compounds tested hit in one or more screens of this group.
MrgX1 antag – antagonists of human MrgX1 receptor, primary screen, HEK293 cells, Fluo-4 calcium flux; Mas-related G-protein coupled receptor member X1 (Homo sapiens), Q96LB2; BAM8-22 antagonism; stronger effect = lower value; B-score at 10 µM; hit rate 1.3% among 310,000; AID 588676, 2011;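 active means calcium-response B-score plate-corrected more than 3 library SD below zero, starting fluorescence within 5 deviations, no agonist response on first addition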;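 further: peak minus trough fluorescence over baseline after final BAM8-22 challenge near maximal dose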
Target sequence (Q96LB2 whole entry, looked up): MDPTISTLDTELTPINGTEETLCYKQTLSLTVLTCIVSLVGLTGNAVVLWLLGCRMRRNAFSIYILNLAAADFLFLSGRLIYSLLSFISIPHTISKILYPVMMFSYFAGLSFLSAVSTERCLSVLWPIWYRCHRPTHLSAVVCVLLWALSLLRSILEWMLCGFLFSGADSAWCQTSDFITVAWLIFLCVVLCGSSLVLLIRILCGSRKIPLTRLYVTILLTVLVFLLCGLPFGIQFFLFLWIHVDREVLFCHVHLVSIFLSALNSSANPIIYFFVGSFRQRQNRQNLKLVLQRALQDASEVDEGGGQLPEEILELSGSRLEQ
MrgX1 agonist – agonists of human MrgX1 receptor, primary screen, HEK293 cells, Fluo-4 calcium flux; B-score at 10 µM; hit rate 0.44% among 310,000; Mas-related G-protein coupled receptor member X1 (Homo sapiens), Q96LB2; Fluo-4 calcium fluorescence, agonist mode; stronger effect = higher value; AID 588627, 2011;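 active means calcium response B-score plate-corrected fluorescence ratio at least 3 library SD, with starting fluorescence B-score inside 5 SD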
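Test system: HEK293 cells stably expressing human MrgX1 receptor; Input: fifteen thousand cells per well; Dosing: compound delivered in addition one of three; Schedule: overnight seeding, then 1 h dark dye loading; Technique: Fluo-4 NW calcium fluorescence; Measure: B-scored fluorescence response ratio; Controls: positive and negative controls per plate.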
RGS4 inh – RGS4 inhibitors, primary screen, cell-based, HEK293 M3R inducible RGS4, calcium flux | Regulator of G-protein signaling 4 (Homo sapiens), P49798 | Fluo-4 calcium flux; stronger effect = higher value; triggered by carbachol at its EC20 | B-score at 10 µM | hit rate 0.45% among 310,000 | AID 463165, 2010;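 active means B-score, a plate-corrected calcium signal, over three deviations above library mean, with baseline fluorescence within five deviations of library mean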;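 further: RGS4 expression induced by doxycycline in cells with stable M3 receptor; B-score is computed from the integrated fluorescence ratio over baseline after carbachol; higher B-score means a larger calcium signal and so more RGS4 inhibition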
Target sequence (P49798 whole entry, looked up): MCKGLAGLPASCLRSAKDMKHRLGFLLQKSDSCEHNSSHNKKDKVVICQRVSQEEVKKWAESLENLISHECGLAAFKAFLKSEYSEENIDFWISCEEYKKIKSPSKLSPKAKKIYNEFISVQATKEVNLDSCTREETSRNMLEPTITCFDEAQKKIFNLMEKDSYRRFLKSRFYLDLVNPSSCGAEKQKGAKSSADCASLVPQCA
MrgX1 allo act – positive allosteric modulators of MrgX1, primary screen, HEK293 cells, Fluo-4 calcium flux; AID 588675, 2011; FDSS; stronger effect = higher value; B-score at 10 µM; hit rate 0.63% among 310,000; Mas-related G-protein coupled receptor member X1 (Homo sapiens), Q96LB2;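 active means plate-corrected calcium response at least 3 library SD above typical, normal starting fluorescence, not activating the receptor alone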;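 further: compound read alongside a low EC10 to EC30 dose of BAM8-22 agonist; peak minus trough fluorescence over baseline measured at the second addition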
RGS4 pot – RGS4 potentiators or activators, primary screen, cell-based, HEK293 M3R inducible RGS4, calcium flux; hit rate 0.92% among 310,000; carbachol calcium flux Fluo4; stronger effect = lower value; B-score at 10 µM;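 active means B-score of the integrated calcium signal more than 4 SD below the library mean, with starting fluorescence not abnormally high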;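 further: negative B-score means reduced calcium response which marks RGS4 activation or potentiation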
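Reagent: ECmax carbachol challenge; Test system: M3R-expressing HEK293 line, RGS4 induced by doxycycline; Schedule: overnight RGS4 induction, 30 min dye load 37 °C, 20 min compound RT; Detection: calcium dye Fluo4 fluorescence; Read-out: Agonist-evoked peak-minus-minimum fluorescence over baseline, integrated ratio, B score.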
* hit, by the source's call; i = inactive; x = not tested or not shown.

SMILES	MrgX1 antag	MrgX1 agonist	RGS4 inh	MrgX1 allo act	RGS4 pot
O=C(O)c1ccc(NC(=O)N2C[C@H]3C[C@@H](C2)c2cccc(=O)n2C3)cc1	i	i	i	i	-10*
COc1ccc2c(c1)/C(=C/c1cnc[nH]1)C(=O)N2	i	i	i	i	i
CN(C)CCSC1c2ccccc2CSc2ccccc21 (stereo unspecified)	i	i	i	i	-9.1*
CC(C)(C)NC(=S)/N=C(\N)N[N+](=O)[O-]	i	i	i	i	i
N/C(=N\[N+](=O)[O-])N1CCN(C(=O)Oc2ccccc2)CC1	i	i	i	i	i
O=C(O)c1ccc(-[n+]2c(-c3ccccc3)cc(-c3ccccc3)cc2-c2ccccc2)cc1	i	i	i	i	i
Cc1ccc2c(c1)CC1(CN2C)C(=O)NC(=O)N(c2ccccc2C)C1=O (stereo unspecified)	-8.5*	i	i	i	i
c1ccc(-c2cc(-c3ccccc3)[n+](-c3ccccc3)c(-c3ccccc3)c2)cc1	i	i	i	15*	-7.8*
O=C1NC(=S)N(c2ccc(F)cc2)C(=O)/C1=C/c1ccccc1O	i	i	i	i	i
c1ccc2nc(N3CCNCC3)ccc2c1	i	i	x	i	x
[O-]c1ccccc1-[n+]1c(-c2ccccc2)cc(-c2ccccc2)cc1-c1ccccc1	i	i	i	8.3*	i
CCOP(=O)(C#Cc1ccccc1)C(O)c1ccc(Br)cc1 (stereo unspecified)	i	i	i	17*	i
Cc1c(Br)c(=O)oc2cc(OCC(=O)N3C[C@H]4C[C@@H](C3)c3cccc(=O)n3C4)ccc12	i	i	i	i	-7.5*
COc1ccc(-c2nn(CCC#N)cc2C(=O)Nc2ccccc2Br)cc1[N+](=O)[O-]	i	i	i	i	i
O=C(O)Cn1cc(/C=C2\C(=O)NC(=O)N(c3ccc(Cl)cc3)C2=O)c2ccccc21	i	i	i	i	i
CCOP(=O)(OCC)c1cccc(OP(=O)(c2cccc([N+](=O)[O-])c2)c2cccc([N+](=O)[O-])c2)c1	i	i	i	i	i
CN(C)C(=O)Oc1ccc2c(=O)c(Oc3ccccc3Br)coc2c1	i	i	i	i	i
Cc1ccc(Oc2cc(NN3CCCCC3)c([N+](=O)[O-])cc2[N+](=O)[O-])c([N+](=O)[O-])c1	i	i	i	i	i
O=C(COc1ccc2ccc(=O)oc2c1)N1CCC(C(=O)O)(c2ccccc2)CC1	i	i	i	i	i
O=c1cccc2n1C[C@H]1C[C@@H]2CN2CCCC[C@@H]12	i	i	i	i	i
CCOC(=O)C1(CCCc2ccccc2)CCN(C2CCC2)CC1	i	i	i	i	i
Cc1cc(N2CCCC2)ccc1C=C(C#N)C#N	-5.5*	i	i	i	i
CCN1CCN(CC(c2ccccc2)c2ccccc2)CC1	i	i	i	i	-7*
CC(C)c1cc(Br)c(NC(=O)Nc2cccnc2)c(Br)c1	i	i	i	i	i
CC(C)(C)C(=O)OC[N+](C)(C)CCOC(=O)C(O)(c1ccccc1)C1CCCC1 (stereo unspecified)	i	i	i	i	-7.5*
SMILES	MrgX1 antag	MrgX1 agonist	RGS4 inh	MrgX1 allo act	RGS4 pot
C[N+]1(CCC(C(N)=O)(c2ccccc2)c2ccccc2)CCCCC1	i	i	i	i	-7*
O=C(c1ccccc1)C(CN1CCCC1)c1ccccc1 (stereo unspecified)	i	i	i	i	-8.4*
CCOP(=O)(OCC)c1cccc(O)c1	-4.6*	i	i	i	i
CCC1C=CC=CC[C@H](C)[C@@H](O)[C@](C)(O)C(=O)[C@@H](C)[C@H](O)[C@@H](C)C(=O)[C@H](C)[C@@H](O)[C@H](C)C=CC(=O)OC2[C@@H](C)C(CC1)OC1(CC[C@@H](C)C(C[C@H](C)O)O1)[C@@H]2C (stereo partly specified)	-4.8*	i	x	i	x
COc1cccc(C(=O)C2CN(C)CC2c2ccc(Cl)cc2)c1 (stereo unspecified)	i	i	i	i	i
Nc1ccccc1-[n+]1c(-c2ccccc2)cc(-c2ccccc2)cc1-c1ccccc1	-7.3*	i	i	i	i
Cc1ccccc1-[n+]1c(-c2ccccc2)cc(-c2ccccc2)cc1-c1ccccc1	-7.3*	i	i	i	-8.9*
CCC(CO)(C(=O)OC1C[N+]2(C)CCC1CC2)c1ccccc1 (stereo unspecified)	i	i	i	i	-8.9*
O=c1[nH]c(O)c(N=Nc2ccc(SC(F)F)cc2)c(=O)[nH]1	i	i	i	13*	i
O=P(Nc1cccnc1)(Oc1ccccc1Cl)Oc1ccccc1Cl	i	i	i	i	-8.4*
CN1CC(C(=O)c2cccs2)C(c2ccc(Cl)cc2)C1 (stereo unspecified)	i	i	i	i	i
CC1(C)N=C(c2ccccc2)[C@@H]2C(c3ccc([N+](=O)[O-])cc3)N21 (stereo partly specified)	i	i	i	i	i
Cc1ccc2c(c1)CC1(CN2C)C(=O)NC(=O)N(c2cccc(C)c2C)C1=O (stereo unspecified)	i	i	i	i	i
CCc1cc(=O)oc2cc(OCC(=O)N3C[C@H]4C[C@@H](C3)c3cccc(=O)n3C4)ccc12	i	i	i	i	i
CC1C(c2cccs2)=[N+]([O-])C(C)(C(=O)c2cccs2)N1O (stereo unspecified)	i	i	i	i	i
Cc1ccc(-c2cc(-c3ccccc3)cc(-c3ccccc3)[n+]2-c2ccccc2)cc1	i	31*	i	i	-7.6*
Fc1cccc(C2NCc3ccccc3-n3cccc32)c1 (stereo unspecified)	i	i	i	i	i
Oc1ccccc1-[n+]1c(-c2ccccc2)cc(-c2ccccc2)cc1-c1ccccc1	i	i	i	13*	-7.4*
CC[N+]12CCC(CC1)C(=C(c1ccccc1)c1ccccc1)C2	i	i	i	i	-10*
COc1ccc(C(=O)O/N=C(/C(N)=O)P(=O)(OC(C)C)OC(C)C)cc1	i	i	i	i	-7.7*
CN(C)CC1CCCCC1OC(=O)Cc1ccc(Cl)c([N+](=O)[O-])c1 (stereo unspecified)	i	i	i	i	i
CC(C)COC(=O)c1ccccc1C(=O)OCC(C)C	i	i	i	i	i
